Assay results from ChEMBL document CHEMBL4177543, “Biseokeaniamides A, B, and C, Sterol O-Acyltransferase Inhibitors from an Okeania sp. Marine Cyanobacterium” (J Nat Prod, 2017).
Calls of active or inactive are those of the source. The calls are words filed in the database; no cut-off is given here. Non-standard residues stand in square brackets, D forms with d. Residues, ends and D or L forms follow the SMILES beside them. *: point of attachment. NMeF = CN[C@@H](Cc1ccccc1)C(=O)O; NMeV = CN[C@H](C(=O)O)C(C)C; Butyryl = CCCC(=O)*; X1 = CN(Cc1nccs1)*

Key:
[1] = biological target: T1, Sterol O-acyltransferase 1 (Chlorocebus aethiops, UniProt O77760); experiment: Inhibition of African green monkey SOAT1 expressed in CHO cell microsomal fractions assessed as reduction in neutral lipid synthesis incubated for 5 mins using [1-14C]oleoyl-CoA by thin-layer chromatography
T1 sequence (O77760 whole entry): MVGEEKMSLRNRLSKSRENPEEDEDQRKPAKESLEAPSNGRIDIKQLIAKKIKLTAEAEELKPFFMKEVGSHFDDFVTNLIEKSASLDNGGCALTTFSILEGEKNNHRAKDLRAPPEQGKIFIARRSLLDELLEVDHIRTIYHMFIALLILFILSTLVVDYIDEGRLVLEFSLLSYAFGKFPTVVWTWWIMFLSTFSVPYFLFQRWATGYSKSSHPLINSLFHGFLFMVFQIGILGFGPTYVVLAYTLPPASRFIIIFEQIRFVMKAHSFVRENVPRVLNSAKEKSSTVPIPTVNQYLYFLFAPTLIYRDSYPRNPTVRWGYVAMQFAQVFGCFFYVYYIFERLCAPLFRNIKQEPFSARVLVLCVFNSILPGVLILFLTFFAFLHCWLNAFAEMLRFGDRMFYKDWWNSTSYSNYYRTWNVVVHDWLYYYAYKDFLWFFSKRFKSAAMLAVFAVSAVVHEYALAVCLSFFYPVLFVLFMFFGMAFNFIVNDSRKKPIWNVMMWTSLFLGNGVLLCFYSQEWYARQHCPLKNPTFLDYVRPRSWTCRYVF

[2] = biological target: T1, Sterol O-acyltransferase 1; experiment: Inhibition of African green monkey SOAT1 expressed in CHO cells assessed as reduction in neutral lipid synthesis incubated for 6 hrs using [1-14C]oleic acid by thin-layer chromatography; assay type: cell-based
Summary of the method: (§1)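 CHO cells stably expressing monkey SOAT1 or SOAT2 in Ham's F-12 with 10% FBS, plated 1.25 × 10^5 cells/well, recovered overnight, ≥80% confluent. Sample added from 0–1 mg/mL MeOH stocks together with [1-14C]oleic acid (1 nmol) for 6 h at 37 °C. Lipids Bligh–Dyer extracted and separated by TLC; [14C]cholesteryl ester quantified vs control. IC50 from duplicated experiments.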

HeLa [3] = experiment: Growth inhibition of human HeLa cells incubated for 72 hrs by MTT assay; assay type: functional, cell-based
Summary of the method: (§2)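 HeLa (DMEM) or HL60 (RPMI) cells, 10% heat-inactivated FBS, 37 °C, 5% CO2. HeLa seeded 2 × 10^4 cells/well and cultured overnight; HL60 seeded 1 × 10^5 cells/well. Exposed to a range of concentrations for 72 h; proliferation read by MTT; IC50 reported.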

HL-60 = experiment: Growth inhibition of human HL60 cells incubated for 72 hrs by MTT assay; assay type: functional, cell-based; settings: HL-60, 72 h
Summary of the method: as §2

[4] = biological target: T2, Sterol O-acyltransferase 2 (Chlorocebus aethiops, UniProt O77759); experiment: Inhibition of African green monkey SOAT2 expressed in CHO cells assessed as reduction in neutral lipid synthesis incubated for 6 hrs using [1-14C]oleic acid by thin-layer chromatography; assay type: cell-based
T2 sequence (O77759 whole entry): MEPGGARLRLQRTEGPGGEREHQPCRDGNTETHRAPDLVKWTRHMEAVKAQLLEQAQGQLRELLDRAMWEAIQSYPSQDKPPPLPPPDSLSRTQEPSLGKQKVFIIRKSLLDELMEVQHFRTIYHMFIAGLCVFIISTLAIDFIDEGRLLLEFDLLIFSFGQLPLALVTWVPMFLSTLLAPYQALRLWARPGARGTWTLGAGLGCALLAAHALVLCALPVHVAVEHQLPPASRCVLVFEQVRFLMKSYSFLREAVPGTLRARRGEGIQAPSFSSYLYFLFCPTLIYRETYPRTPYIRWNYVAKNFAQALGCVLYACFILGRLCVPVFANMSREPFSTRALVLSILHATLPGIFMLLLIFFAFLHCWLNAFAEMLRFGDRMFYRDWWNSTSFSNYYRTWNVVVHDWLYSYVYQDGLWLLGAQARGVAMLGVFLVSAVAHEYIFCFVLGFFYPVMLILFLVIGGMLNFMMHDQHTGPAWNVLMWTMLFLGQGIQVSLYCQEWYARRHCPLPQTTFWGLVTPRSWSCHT
Summary of the method: as §1

[5] = biological target: T2, Sterol O-acyltransferase 2; experiment: Inhibition of African green monkey SOAT2 expressed in CHO cell microsomal fractions assessed as reduction in neutral lipid synthesis incubated for 5 mins using [1-14C]oleoyl-CoA by thin-layer chromatography
HeLa [6] = experiment: Induction of cell killing in human HeLa cells assessed as reduction in cell viability at 1 to 30 uM incubated for 48 hrs in presence of 50 uM Z-VAD-FMK by trypan blue dye exclusion method; assay type: functional, cell-based
Summary of the method: (§3)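 HeLa seeded 4 × 10^4 cells/well, cultured overnight, then preincubated 30 min with or without 50 μM Z-VAD-FMK. Compound added at various concentrations for 48 h. Cells stained with 0.8 mg/mL trypan blue; viability from counts of stained (dead) cells. Mean ± SD of quadruplicates.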

HeLa [7] = experiment: Induction of cell killing in human HeLa cells assessed as reduction in cell viability at 1 to 30 uM incubated for 48 hrs by trypan blue dye exclusion method; assay type: functional, cell-based
Summary of the method: as §3

HeLa [8] = experiment: Induction of apoptosis in human HeLa cells assessed as induction of caspase-3 activation incubated for 24 hrs using Ac-DEVD-pNA as substrate by spectrophotometry; assay type: functional, cell-based
Summary of the method: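 Exponentially growing HeLa, 2 × 10^6 cells per 60 mm dish, incubated 12 h at 37 °C, then treated 24 h. Cells washed in cold PBS, lysed by three freeze–thaw cycles plus 15 min on ice, and clarified at 15000g. Lysate incubated with Ac-DEVD-pNA, 37 °C, 4 h; p-nitroaniline read at 405 nm. Activity relative to 1% MeOH control; triplicates; tunicamycin positive control.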

| IC50 [1] [µM] | IC50 [2] [nM] | IC50 (HeLa [3]) [µM] | IC50 (HL-60) [µM] | IC50 [4] [nM] | IC50 [5] [µM] | SMILES | Activity (HeLa [6]) | Activity (HeLa [7]) | Activity (HeLa [8]) |
| --- | --- | --- | --- | --- | --- | --- | --- | --- | --- |
| 1.8 | 1800 | 29 | 30 | 1300 | 9.6 | CCCC(=O)N(C)[C@H](C(=O)N1CCC[C@H]1C(=O)N(C)[C@@H](Cc1ccccc1)C(=O)N[C@@H](CC(C)C)C(=O)N(C)[C@H](C(=O)N(C)Cc1nccs1)C(C)C)C(C)C (Butyryl-[NMeV]P[NMeF]L[NMeV]-X1) |  |  |  |
| 11 | > 12000 | 43 | > 100 | 9600 | > 32 | CCCC(=O)N[C@H](C(=O)N1CCC[C@H]1C(=O)N(C)[C@@H](Cc1ccccc1)C(=O)N[C@@H](CC(C)C)C(=O)N(C)[C@H](C(=O)N(C)Cc1nccs1)C(C)C)C(C)C (Butyryl-VP[NMeF]L[NMeV]-X1) |  |  |  |
| 6.8 | 6900 | 4.5 | 19 | 2500 | 9.9 | CCCC(=O)N(C)[C@H](C(=O)N1CCC[C@H]1C(=O)N(C)[C@@H](Cc1ccccc1)C(=O)N[C@@H](CC(C)C)C(=O)N[C@H](C(=O)N(C)Cc1nccs1)C(C)C)C(C)C (Butyryl-[NMeV]P[NMeF]LV-X1) | inactive | Active | Dose-dependent effect |
| 0.9 | 2500 |  |  | 1500 | 1.8 | COc1c([C@H](CC(C)C)OC(C)=O)ccc2c1C(=O)OCc1cc(C)cc(O)c1O2 |  |  |  |
